Assay results from ChEMBL document CHEMBL1155169, “Influence of morbid obesity on the single-dose pharmacokinetics of daptomycin” (Antimicrob Agents Chemother, 2007).

Tests used:
[1] = Cmin in normal weight human at 236 mg infused over 30 mins after 24 hrs; format: ADME, organism-based; settings: in vivo, iv, read-out: Cmin
[2] = AUC (0 to infinity) in morbidly obese human at 461 mg infused over 30 mins; format: ADME, organism-based; design: dose 461 mg, time infinity; settings: plasma, iv
How it was run: (§1)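 Single 30-min IV infusion at 4 mg/kg total body weight in adult females. Plasma sampled at 0.5, 1, 1.5, 2, 4, 8, 12 and 24 h and assayed by HPLC-UV at 214 nm. kel came from log-linear regression, giving t1/2 = ln2/kel. AUC0-∞ is the linear-trapezoidal AUC0-24 plus C24/kel.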

[3] = AUC (0 to infinity) in normal weight human at 236 mg infused over 30 mins; format: ADME, organism-based; design: dose 236 mg, time infinity; settings: plasma, iv; how it was run: as §1
[4] = Volume of distribution in morbidly obese human at 461 mg infused over 30 mins; format: ADME, organism-based; settings: in vivo, iv
[5] = Volume of distribution in normal weight human at 236 mg infused over 30 mins; format: ADME, organism-based; settings: in vivo, iv
Homo sapiens [6] = species on record: Homo sapiens; test: Volume of distribution per kg of total body weight in morbidly obese human at 461 mg infused over 30 mins; format: ADME, organism-based; settings: in vivo, iv, 0.5 h
Homo sapiens [7] = species on record: Homo sapiens; test: Volume of distribution per kg of total body weight in normal weight human at 236 mg infused over 30 mins; format: ADME, organism-based; settings: in vivo, iv, 0.5 h
Homo sapiens [8] = species on record: Homo sapiens; test: Volume of distribution per kg of ideal body weight in morbidly obese human at 461 mg infused over 30 mins; format: ADME, organism-based; settings: in vivo, iv, 0.5 h
Homo sapiens [9] = species on record: Homo sapiens; test: Volume of distribution per kg of ideal body weight in normal weight human at 236 mg infused over 30 mins; format: ADME, organism-based; settings: in vivo, iv, 0.5 h
Homo sapiens [10] = species on record: Homo sapiens; test: Volume of distribution per kg of fat-free weight in morbidly obese human at 461 mg infused over 30 mins; format: ADME, organism-based; settings: in vivo, iv, 0.5 h
Homo sapiens [11] = species on record: Homo sapiens; test: Volume of distribution per kg of fat-free weight in normal weight human at 236 mg infused over 30 mins; format: ADME, organism-based; settings: in vivo, iv, 0.5 h
[12] = Total clearance in morbidly obese human at 461 mg infused over 30 mins; format: ADME, organism-based; settings: in vivo, iv
How it was run: (§2)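 Adult females received 4 mg/kg daptomycin by total body weight, IV over 30 min. Plasma sampled to 24 h and assayed by HPLC-UV at 214 nm. Total clearance = dose/AUC0-∞ (trapezoidal AUC0-24 plus C24/kel). Normalized to total body weight, ideal body weight (45.5 + 2.3 × inches over 5 ft) or fat-free weight from bioelectric impedance.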

[13] = Total clearance in normal weight human at 236 mg infused over 30 mins; format: ADME, organism-based; settings: in vivo, iv; how it was run: as §2
Homo sapiens [14] = species on record: Homo sapiens; test: Total clearance per kg of total body weight in morbidly obese human at 461 mg infused over 30 mins; format: ADME, organism-based; settings: in vivo, iv, 0.5 h; how it was run: as §2
Homo sapiens [15] = species on record: Homo sapiens; test: Total clearance per kg of total body weight in normal weight human at 236 mg infused over 30 mins; format: ADME, organism-based; settings: in vivo, iv, 0.5 h; how it was run: as §2
Homo sapiens [16] = species on record: Homo sapiens; test: Total clearance per kg of ideal body weight in morbidly obese human at 461 mg infused over 30 mins; format: ADME, organism-based; settings: in vivo, iv, 0.5 h; how it was run: as §2
Homo sapiens [17] = species on record: Homo sapiens; test: Total clearance per kg of ideal body weight in normal weight human at 236 mg infused over 30 mins; format: ADME, organism-based; settings: in vivo, iv, 0.5 h; how it was run: as §2
Homo sapiens [18] = species on record: Homo sapiens; test: Total clearance per kg of fat-free weight in morbidly obese human at 461 mg infused over 30 mins; format: ADME, organism-based; settings: in vivo, iv, 0.5 h; how it was run: as §2
Homo sapiens [19] = species on record: Homo sapiens; test: Total clearance per kg of fat-free weight in normal weight human at 236 mg infused over 30 mins; format: ADME, organism-based; settings: in vivo, iv, 0.5 h; how it was run: as §2
[20] = Renal clearance in morbidly obese human at 461 mg infused over 30 mins; format: ADME, organism-based, Kidney; settings: in vivo, iv, read-out: CL_renal (converted)
How it was run: (§3)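 Adult females were given a single 30-min IV infusion (4 mg/kg total body weight). Bladder voided before dosing, then urine collected for 24 h. Urine and plasma assayed by HPLC-UV at 214 nm. Renal clearance = 24-h urinary amount / plasma AUC0-24. Normalized to total body weight, ideal body weight or bioimpedance fat-free weight.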

[21] = Renal clearance in normal weight human at 236 mg infused over 30 mins; format: ADME, organism-based, Kidney; settings: in vivo, iv, read-out: CL_renal (converted); how it was run: as §3
[22] = Renal clearance per kg of total body weight in morbidly obese human at 461 mg infused over 30 mins; format: ADME, organism-based, Kidney; settings: in vivo, iv, read-out: CL_renal (converted); how it was run: as §3
[23] = Renal clearance per kg of total body weight in normal weight human at 236 mg infused over 30 mins; format: ADME, organism-based, Kidney; settings: in vivo, iv, read-out: CL_renal (converted); how it was run: as §3
[24] = Renal clearance per kg of ideal body weight in morbidly obese human at 461 mg infused over 30 mins; format: ADME, organism-based, Kidney; settings: in vivo, iv, read-out: CL_renal (converted); how it was run: as §3
[25] = Renal clearance per kg of ideal body weight in normal weight human at 236 mg infused over 30 mins; format: ADME, organism-based, Kidney; settings: in vivo, iv, read-out: CL_renal (converted); how it was run: as §3
[26] = Renal clearance per kg of fat-free weight in morbidly obese human at 461 mg infused over 30 mins; format: ADME, organism-based, Kidney; settings: in vivo, iv, read-out: CL_renal (converted); how it was run: as §3
[27] = Renal clearance per kg of fat-free weight in normal weight human at 236 mg infused over 30 mins; format: ADME, organism-based, Kidney; settings: in vivo, iv, read-out: CL_renal (converted); how it was run: as §3
[28] = Half life in morbidly obese human at 461 mg infused over 30 mins; format: ADME, organism-based; settings: in vivo, iv; how it was run: as §1
[29] = Half life in normal weight human at 236 mg infused over 30 mins; format: ADME, organism-based; settings: in vivo, iv; how it was run: as §1
[30] = Protein binding in morbidly obese human serum at 461 mg infused over 30 mins; format: ADME, cell-free; settings: iv, read-out: PB (converted)
How it was run: (§4)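 Serum (separator tubes) was drawn at 0.5, 2 and 8 h after a single 30-min IV infusion of 4 mg/kg (total body weight) in adult females. Samples were spun at 1,500 × g for 10 min and stored at −80°C. Binding was measured by equilibrium dialysis, solid-phase extraction and LC-MS, linear over 1–250 μg/ml.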

[31] = Protein binding in normal weight human serum at 236 mg infused over 30 mins; format: ADME, cell-free; settings: iv, read-out: PB (converted); how it was run: as §4
[32] = Cmax in human at 4 mg/kg of total body weight; format: ADME, organism-based; design: dose 4 mg/kg; settings: in vivo
[33] = Cmax in morbidly obese human at 461 mg infused over 30 mins; format: ADME, organism-based; design: dose 461 mg; settings: in vivo, iv
[34] = Cmax in normal weight human at 236 mg infused over 30 mins; format: ADME, organism-based; design: dose 236 mg; settings: in vivo, iv
[35] = Cmin in morbidly obese human at 461 mg infused over 30 mins after 24 hrs; format: ADME, organism-based; settings: in vivo, iv, read-out: Cmin

Structure (SMILES): CCCCCCCCCC(=O)N[C@@H](Cc1c[nH]c2ccccc12)C(=O)N[C@H](CC(N)=O)C(=O)N[C@@H](CC(=O)O)C(=O)N[C@@H]1C(=O)NCC(=O)N[C@@H](CCCN)C(=O)N[C@@H](CC(=O)O)C(=O)N[C@H](C)C(=O)N[C@@H](CC(=O)O)C(=O)NCC(=O)N[C@H](CO)C(=O)N[C@@H]([C@H](C)CC(=O)O)C(=O)N[C@@H](CC(=O)c2ccccc2N)C(=O)O[C@@H]1C
- concentration at 24 h [1]: 3390 ng/mL
- AUC(0-inf) [2]: 581 µg·h/mL
- AUC(0-inf) [3]: 346 µg·h/mL
- Vd [4]: 10 L
- Vd [5]: 7.69 L
- Vd (Homo sapiens [6]): 0.09 L
- Vd (Homo sapiens [7]): 0.13 L
- Vd (Homo sapiens [8]): 0.19 L
- Vd (Homo sapiens [9]): 0.14 L
- Vd (Homo sapiens [10]): 0.18 L
- Vd (Homo sapiens [11]): 0.18 L
- clearance [12]: 13.7 mL/min
- clearance [13]: 12.2 mL/min
- CL (Homo sapiens [14]): 0.0071 L/h
- CL (Homo sapiens [15]): 0.012 L/h
- CL (Homo sapiens [16]): 0.016 L/h
- CL (Homo sapiens [17]): 0.013 L/h
- CL (Homo sapiens [18]): 0.015 L/h
- CL (Homo sapiens [19]): 0.016 L/h
- CL renal at 0.5 h [20]: 8.33 mL/min
- CL renal at 0.5 h [21]: 9.83 mL/min
- CL renal at 0.5 h [22]: 0.0733 mL/min
- CL renal at 0.5 h [23]: 0.158 mL/min
- CL renal at 0.5 h [24]: 0.16 mL/min
- CL renal at 0.5 h [25]: 0.165 mL/min
- CL renal at 0.5 h [26]: 0.153 mL/min
- CL renal at 0.5 h [27]: 0.217 mL/min
- half-life [28]: 8.68 h
- half-life [29]: 7.72 h
- fraction unbound at 0.5 h [30]: 0.112
- fraction unbound at 0.5 h [31]: 0.1
- Cmax [32]: 42300 ng/mL
- Cmax [33]: 67300 ng/mL
- Cmax [34]: 42300 ng/mL
- concentration at 24 h [35]: 6550 ng/mL
